Values joined by “and” are separate entries in the source; they are usually repeats but may differ in a detail not shown here. Identical values can stand only once.
System: U2OS
Test: Multiplex assay against U2OS
Format: toxicity, cell-based
Conditions: human, number of replicates 2
Method in brief: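 Cells stained live at seeding with Hoechst33342, BioTracker Green Microtubule Cytoskeleton Dye, MitoTracker Red and Annexin V Alexa Fluor 680 were imaged on a CQ1 microscope at 37°C and 5% CO2 after compound addition. Their classification by CellPathfinder machine-learning gating ran from Hoechst high-intensity objects versus normal cells, to healthy, pyknosed or fragmented nuclei among normal cells, to mitotic or apoptotic among pyknosed cells. Tubulin, mitochondrial-mass and membrane-permeability phenotypes are per cents of healthy-nucleus cells.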

[1] = 12 h, 1 µM, compound concentration 1 uM
[2] = 12 h, 10 µM, compound concentration 10 uM
[3] = 24 h, 1 µM, compound concentration 1 uM
[4] = 24 h, 10 µM, compound concentration 10 uM
[5] = 48 h, 1 µM, compound concentration 1 uM
[6] = 48 h, 10 µM, compound concentration 10 uM

CC(C)c1c(NC(=O)Nc2ccc(Cl)cc2)c(=O)n(-c2ccccc2)n1C
Population Apoptotic (%) [1]: 33% and 32% | Population Healthy Nuclei (%) [1]: 66% and 85% | Population Hoechst High Intensity Objects (%) [1]: 0% | Population Membrane Permeable-Phenotype (%) [1]: 0% | Population Mitochondria Different-Phenotype (%) [1]: 0% | Population Mitotic Cells (%) [1]: 66% and 68% | Population Normal (%) [1]: 100% | Population Pyknosed Nuclei (%) [1]: 10% and 9% | Population Tubulin-Different-Phenotype (%) [1]: 65% and 81% | Population Apoptotic (%) [2]: 100% and 43% | Population Hoechst High Intensity Objects (%) [2]: 0% | Population Membrane Permeable-Phenotype (%) [2]: 0% and 2% | Population Mitochondria Different-Phenotype (%) [2]: 0% | Population Normal (%) [2]: 100% and 99% | Population Pyknosed Nuclei (%) [2]: 6% | Population Tubulin-Different-Phenotype (%) [2]: 85% and 66% | Population Apoptotic (%) [3]: 50% and 26% | Population Healthy Nuclei (%) [3]: 68% and 89% | Population Hoechst High Intensity Objects (%) [3]: 0% | Population Membrane Permeable-Phenotype (%) [3]: 0% and 1% | Population Mitochondria Different-Phenotype (%) [3]: 0% | Population Mitotic Cells (%) [3]: 50% and 73% | Population Normal (%) [3]: 100% and 99% | Population Pyknosed Nuclei (%) [3]: 15% and 7% | Population Tubulin-Different-Phenotype (%) [3]: 61% and 84% | Population Apoptotic (%) [4]: 100% and 36% | Population Healthy Nuclei (%) [4]: 32% and 87% | Population Hoechst High Intensity Objects (%) [4]: 0% | Population Membrane Permeable-Phenotype (%) [4]: 0% and 2% | Population Mitochondria Different-Phenotype (%) [4]: 0% | Population Normal (%) [4]: 100% | Population Pyknosed Nuclei (%) [4]: 2% and 8% | Population Tubulin-Different-Phenotype (%) [4]: 64% and 78% | Population Apoptotic (%) [5]: 50% and 49% | Population Fragmented Nuclei (%) [5]: 12% and 3% | Population Healthy Nuclei (%) [5]: 72% and 88% | Population Hoechst High Intensity Objects (%) [5]: 0% | Population Membrane Permeable-Phenotype (%) [5]: 0% and 1% | Population Mitochondria Different-Phenotype (%) [5]: 0% | Population Mitotic Cells (%) [5]: 50% | Population Normal (%) [5]: 100% and 99% | Population Pyknosed Nuclei (%) [5]: 15% and 7% | Population Tubulin-Different-Phenotype (%) [5]: 62% and 85% | Population Apoptotic (%) [6]: 100% and 55% | Population Healthy Nuclei (%) [6]: 31% and 91% | Population Hoechst High Intensity Objects (%) [6]: 0% | Population Membrane Permeable-Phenotype (%) [6]: 0% and 1% | Population Mitochondria Different-Phenotype (%) [6]: 0% | Population Normal (%) [6]: 100% | Population Pyknosed Nuclei (%) [6]: 1% and 5% | Population Tubulin-Different-Phenotype (%) [6]: 77% and 80%

c1ccc2c(-c3coc4cc(-c5ccc(N6CCNCC6)cc5)cnc34)ccnc2c1
Population Healthy Nuclei (%) [1]: 82% and 84% | Population Mitochondria Different-Phenotype (%) [1]: 0% and 2% | Population Normal (%) [1]: 100% | Population Pyknosed Nuclei (%) [1]: 0% and 10% | Population Tubulin-Different-Phenotype (%) [1]: 84% and 81% | Population Apoptotic (%) [2]: 93% and 90% | Population Healthy Nuclei (%) [2]: 0% and 6% | Population Mitochondria Different-Phenotype (%) [2]: 100% and 75% | Population Mitotic Cells (%) [2]: 6% and 10% | Population Normal (%) [2]: 100% and 98% | Population Pyknosed Nuclei (%) [2]: 95% and 60% | Population Tubulin-Different-Phenotype (%) [2]: 100% | Total Cell Count [2]: 163 and 67 | Population Apoptotic (%) [3]: 100% and 76% | Population Healthy Nuclei (%) [3]: 91% and 82% | Population Mitochondria Different-Phenotype (%) [3]: 0% | Population Mitotic Cells (%) [3]: 0% and 23% | Population Normal (%) [3]: 100% | Population Pyknosed Nuclei (%) [3]: 2% and 10% | Population Tubulin-Different-Phenotype (%) [3]: 81% and 82% | Population Apoptotic (%) [4]: 92% and 87% | Population Healthy Nuclei (%) [4]: 0% and 4% | Population Mitotic Cells (%) [4]: 7% and 12% | Population Normal (%) [4]: 98% and 97% | Population Pyknosed Nuclei (%) [4]: 93% and 56% | Population Tubulin-Different-Phenotype (%) [4]: 100% and 66% | Total Cell Count [4]: 160 and 71 | Population Apoptotic (%) [5]: 75% | Population Healthy Nuclei (%) [5]: 83% and 84% | Population Mitochondria Different-Phenotype (%) [5]: 0% | Population Mitotic Cells (%) [5]: 25% | Population Normal (%) [5]: 100% | Population Pyknosed Nuclei (%) [5]: 6% and 10% | Population Tubulin-Different-Phenotype (%) [5]: 87% | Population Apoptotic (%) [6]: 91% | Population Healthy Nuclei (%) [6]: 8% and 1% | Population Mitotic Cells (%) [6]: 8% | Population Normal (%) [6]: 98% | Population Pyknosed Nuclei (%) [6]: 39% and 87% | Population Tubulin-Different-Phenotype (%) [6]: 57% and 100% | Total Cell Count [6]: 87 and 164

CS(=O)(=O)c1ccc(C(=O)Nc2cccc(COc3cc(F)c(Br)cc3CN3CC[C@H](O)C3)c2)c(Cl)c1.O=CO
Population Apoptotic (%) [1]: 62% and 55% | Population Hoechst High Intensity Objects (%) [1]: 0% | Population Pyknosed Nuclei (%) [1]: 19% and 14% | Population Apoptotic (%) [2]: 66% and 54% | Population Healthy Nuclei (%) [2]: 36% and 74% | Population Hoechst High Intensity Objects (%) [2]: 0% | Population Pyknosed Nuclei (%) [2]: 20% and 16% | Total Cell Count [2]: 90 and 192 | Population Apoptotic (%) [3]: 50% and 66% | Population Healthy Nuclei (%) [3]: 56% | Population Hoechst High Intensity Objects (%) [3]: 0% | Population Pyknosed Nuclei (%) [3]: 20% and 10% | Population Apoptotic (%) [4]: 82% and 73% | Population Healthy Nuclei (%) [4]: 33% | Population Hoechst High Intensity Objects (%) [4]: 0% | Population Pyknosed Nuclei (%) [4]: 19% and 26% | Total Cell Count [4]: 86 and 214 | Population Apoptotic (%) [5]: 58% and 92% | Population Fragmented Nuclei (%) [5]: 22% | Population Healthy Nuclei (%) [5]: 58% | Population Hoechst High Intensity Objects (%) [5]: 0% | Population Pyknosed Nuclei (%) [5]: 19% and 10% | Population Apoptotic (%) [6]: 88% and 84% | Population Healthy Nuclei (%) [6]: 26% | Population Hoechst High Intensity Objects (%) [6]: 0% | Population Pyknosed Nuclei (%) [6]: 28%

Source: ChEMBL document CHEMBL5303300, “EUbOPEN Chemogenomics Library - Multiplex” (2023)
